Active and inactive are the calls of the source. No cut-off for these calls is given here.
Tests used:
[1] = molecular target: Mitogen-activated protein kinase 1 (Homo sapiens) (UniProt P28482); test: Inhibition of human ERK2 assessed as residual activity at 5 uM relative to control
Outline: (§1)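 Residual kinase activity determined with each compound at 5×10⁻⁶ and 5×10⁻⁵ M, in singlicate per kinase assay, expressed relative to uninhibited control.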

[2] = molecular target: 5'-AMP-activated protein kinase catalytic subunit alpha-1 (Homo sapiens) (UniProt Q13131); test: Inhibition of human AMPK alpha-1 assessed as residual activity at 50 uM relative to control; outline: as §1
Chain of 5'-AMP-activated protein kinase catalytic subunit alpha-1 (Homo sapiens) (Q13131 whole entry, looked up): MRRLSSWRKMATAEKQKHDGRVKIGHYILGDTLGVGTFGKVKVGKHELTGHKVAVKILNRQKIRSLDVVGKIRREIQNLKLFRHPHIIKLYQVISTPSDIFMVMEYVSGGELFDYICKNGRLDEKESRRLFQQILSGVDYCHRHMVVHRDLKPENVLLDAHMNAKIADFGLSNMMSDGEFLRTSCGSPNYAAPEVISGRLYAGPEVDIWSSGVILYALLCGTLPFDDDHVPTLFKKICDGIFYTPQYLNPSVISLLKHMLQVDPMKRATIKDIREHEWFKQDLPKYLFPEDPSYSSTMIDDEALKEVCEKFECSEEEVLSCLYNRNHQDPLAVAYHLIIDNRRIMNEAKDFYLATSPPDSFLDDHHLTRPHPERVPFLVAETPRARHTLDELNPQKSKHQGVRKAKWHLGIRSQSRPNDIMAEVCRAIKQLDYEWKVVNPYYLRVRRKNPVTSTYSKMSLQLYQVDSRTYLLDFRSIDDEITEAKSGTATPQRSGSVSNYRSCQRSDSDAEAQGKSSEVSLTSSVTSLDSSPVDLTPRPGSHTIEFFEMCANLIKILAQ

[3] = molecular target: Mitogen-activated protein kinase 8 (Homo sapiens) (UniProt P45983); test: Inhibition of human JNK1 assessed as residual activity at 5 uM relative to control; outline: as §1
Chain of Mitogen-activated protein kinase 8 (Homo sapiens) (P45983 whole entry): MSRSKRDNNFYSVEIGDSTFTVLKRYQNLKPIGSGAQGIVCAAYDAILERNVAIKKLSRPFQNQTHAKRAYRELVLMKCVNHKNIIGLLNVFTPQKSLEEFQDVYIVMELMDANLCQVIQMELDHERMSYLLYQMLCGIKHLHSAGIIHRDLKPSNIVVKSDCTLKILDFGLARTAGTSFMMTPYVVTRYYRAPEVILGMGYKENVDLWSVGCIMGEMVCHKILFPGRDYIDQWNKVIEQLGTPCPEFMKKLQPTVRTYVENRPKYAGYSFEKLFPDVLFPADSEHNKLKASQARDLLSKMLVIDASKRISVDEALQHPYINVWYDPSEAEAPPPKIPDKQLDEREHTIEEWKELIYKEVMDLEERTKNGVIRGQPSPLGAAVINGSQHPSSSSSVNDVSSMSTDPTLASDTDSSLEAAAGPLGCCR

[4] = molecular target: Mitogen-activated protein kinase 1 (Homo sapiens) (UniProt P28482); test: Inhibition of human ERK2 assessed as residual activity at 50 uM relative to control; outline: as §1
[5] = molecular target: 5'-AMP-activated protein kinase catalytic subunit alpha-1 (Homo sapiens) (UniProt Q13131); test: Inhibition of human AMPK alpha-1 assessed as residual activity at 5 uM relative to control; outline: as §1
Homo sapiens [6] = species on record: Homo sapiens; test: Inhibition of human AKT assessed as residual activity at 50 uM relative to control; outline: as §1
[7] = molecular target: Receptor tyrosine-protein kinase erbB-2 (Homo sapiens) (UniProt P04626); test: Inhibition of human HER2 assessed as residual activity at 50 uM relative to control; outline: as §1
Chain of Receptor tyrosine-protein kinase erbB-2 (Homo sapiens) (P04626 whole entry): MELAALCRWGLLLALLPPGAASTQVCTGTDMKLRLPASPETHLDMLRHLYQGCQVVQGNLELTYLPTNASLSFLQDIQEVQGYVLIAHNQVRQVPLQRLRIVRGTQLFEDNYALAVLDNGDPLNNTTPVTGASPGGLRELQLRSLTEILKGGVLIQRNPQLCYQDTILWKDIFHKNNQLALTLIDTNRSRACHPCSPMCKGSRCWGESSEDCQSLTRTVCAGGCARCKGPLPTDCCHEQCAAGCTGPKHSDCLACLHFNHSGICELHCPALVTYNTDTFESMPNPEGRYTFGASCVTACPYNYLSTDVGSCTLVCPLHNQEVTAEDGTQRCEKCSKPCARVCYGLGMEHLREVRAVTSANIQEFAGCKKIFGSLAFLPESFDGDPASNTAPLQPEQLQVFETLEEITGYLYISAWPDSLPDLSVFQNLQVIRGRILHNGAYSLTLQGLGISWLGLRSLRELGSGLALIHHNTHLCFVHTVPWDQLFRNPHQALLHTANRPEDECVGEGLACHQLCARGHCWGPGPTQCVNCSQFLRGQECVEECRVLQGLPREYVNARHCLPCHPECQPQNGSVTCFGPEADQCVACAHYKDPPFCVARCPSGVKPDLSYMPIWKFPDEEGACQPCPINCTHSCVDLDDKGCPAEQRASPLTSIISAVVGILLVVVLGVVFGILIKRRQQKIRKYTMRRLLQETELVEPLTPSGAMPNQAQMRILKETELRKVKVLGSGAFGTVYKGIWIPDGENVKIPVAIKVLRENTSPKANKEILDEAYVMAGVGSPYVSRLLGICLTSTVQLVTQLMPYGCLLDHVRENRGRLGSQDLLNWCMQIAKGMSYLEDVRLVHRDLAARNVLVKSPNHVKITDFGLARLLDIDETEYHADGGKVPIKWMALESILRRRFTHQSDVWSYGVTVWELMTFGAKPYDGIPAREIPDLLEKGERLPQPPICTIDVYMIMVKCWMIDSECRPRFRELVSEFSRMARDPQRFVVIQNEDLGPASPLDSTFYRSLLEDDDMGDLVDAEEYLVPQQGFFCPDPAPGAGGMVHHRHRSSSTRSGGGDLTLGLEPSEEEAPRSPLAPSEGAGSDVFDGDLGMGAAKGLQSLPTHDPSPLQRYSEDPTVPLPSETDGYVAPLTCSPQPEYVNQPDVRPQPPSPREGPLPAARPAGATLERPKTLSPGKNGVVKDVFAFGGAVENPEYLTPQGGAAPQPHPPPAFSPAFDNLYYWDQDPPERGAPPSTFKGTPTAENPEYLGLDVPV

[8] = molecular target: Epidermal growth factor receptor (Homo sapiens) (UniProt P00533); test: Inhibition of human EGFR assessed as residual activity at 5 uM relative to control; outline: as §1
Chain of Epidermal growth factor receptor (Homo sapiens) (P00533 whole entry): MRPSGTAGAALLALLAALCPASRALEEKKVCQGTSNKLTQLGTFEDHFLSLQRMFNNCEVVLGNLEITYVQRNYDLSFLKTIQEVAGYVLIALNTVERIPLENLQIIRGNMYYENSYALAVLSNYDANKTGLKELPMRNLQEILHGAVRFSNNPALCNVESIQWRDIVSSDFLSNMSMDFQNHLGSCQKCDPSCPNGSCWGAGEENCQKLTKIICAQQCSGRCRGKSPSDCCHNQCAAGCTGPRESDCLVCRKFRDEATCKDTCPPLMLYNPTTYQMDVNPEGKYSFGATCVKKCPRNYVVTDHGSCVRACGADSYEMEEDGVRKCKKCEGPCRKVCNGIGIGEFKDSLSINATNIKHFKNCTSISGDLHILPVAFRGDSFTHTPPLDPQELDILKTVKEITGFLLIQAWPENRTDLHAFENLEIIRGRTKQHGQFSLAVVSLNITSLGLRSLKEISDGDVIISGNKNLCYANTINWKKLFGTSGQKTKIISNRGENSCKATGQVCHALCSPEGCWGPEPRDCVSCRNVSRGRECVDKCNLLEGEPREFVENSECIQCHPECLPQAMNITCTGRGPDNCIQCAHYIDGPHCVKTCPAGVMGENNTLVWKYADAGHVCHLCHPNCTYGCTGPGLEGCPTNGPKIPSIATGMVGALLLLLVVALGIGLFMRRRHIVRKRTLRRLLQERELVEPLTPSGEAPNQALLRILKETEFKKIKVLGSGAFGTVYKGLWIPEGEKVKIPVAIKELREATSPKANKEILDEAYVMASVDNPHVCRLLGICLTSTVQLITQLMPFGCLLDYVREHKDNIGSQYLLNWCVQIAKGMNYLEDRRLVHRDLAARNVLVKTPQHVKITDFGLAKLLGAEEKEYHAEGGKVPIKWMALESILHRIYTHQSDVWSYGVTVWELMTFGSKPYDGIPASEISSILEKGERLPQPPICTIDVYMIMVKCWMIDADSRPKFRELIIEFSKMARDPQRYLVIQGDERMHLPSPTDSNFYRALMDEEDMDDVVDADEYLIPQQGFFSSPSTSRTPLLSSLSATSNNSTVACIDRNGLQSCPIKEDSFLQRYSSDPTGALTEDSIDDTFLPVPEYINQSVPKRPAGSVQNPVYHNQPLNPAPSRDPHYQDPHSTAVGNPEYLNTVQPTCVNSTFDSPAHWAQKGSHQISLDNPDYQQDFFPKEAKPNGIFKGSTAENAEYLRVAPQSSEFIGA

MCF7 [9] = test: Antiproliferative activity against human MCF7 cells incubated for 72 hrs by SRB assay; format: functional, cell-based; conditions: MCF7, 72 h
Outline: (§2)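 Sulforhodamine B colorimetric read-out after 72 h drug exposure. Cells kept in DMEM with 10 % FBS and 1 % penicillin/streptomycin at 37 °C under 5 % CO₂, mycoplasma-checked, passaged under 6 months. Compounds given from DMSO stocks diluted in medium, final DMSO ≤ 0.1 % v/v, with DMSO-only parallel cultures as controls. IC50 reported as mean ± SD of three independent determinations, each run in duplicate.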

[10] = molecular target: Mitogen-activated protein kinase 8 (Homo sapiens) (UniProt P45983); test: Inhibition of human JNK1 assessed as residual activity at 50 uM relative to control; outline: as §1
[11] = molecular target: Receptor tyrosine-protein kinase erbB-2 (Homo sapiens) (UniProt P04626); test: Inhibition of human HER2 assessed as residual activity at 5 uM relative to control; outline: as §1
[12] = molecular target: Epidermal growth factor receptor (Homo sapiens) (UniProt P00533); test: Inhibition of human EGFR assessed as residual activity at 50 uM relative to control; outline: as §1
[13] = molecular target: T1, LKB1-STRAD-MO25 complex (Homo sapiens) (UniProt Q15831+Q7RTN6+Q9Y376); test: Inhibition of human LKB1/MO25/STRADalpha assessed as residual activity at 5 uM relative to control; format: protein-complex assay; outline: as §1
[14] = molecular target: Mitogen-activated protein kinase 14 (Homo sapiens) (UniProt Q16539); test: Inhibition of human P38-alpha assessed as residual activity at 50 uM relative to control; outline: as §1
Chain of Mitogen-activated protein kinase 14 (Homo sapiens) (Q16539 whole entry): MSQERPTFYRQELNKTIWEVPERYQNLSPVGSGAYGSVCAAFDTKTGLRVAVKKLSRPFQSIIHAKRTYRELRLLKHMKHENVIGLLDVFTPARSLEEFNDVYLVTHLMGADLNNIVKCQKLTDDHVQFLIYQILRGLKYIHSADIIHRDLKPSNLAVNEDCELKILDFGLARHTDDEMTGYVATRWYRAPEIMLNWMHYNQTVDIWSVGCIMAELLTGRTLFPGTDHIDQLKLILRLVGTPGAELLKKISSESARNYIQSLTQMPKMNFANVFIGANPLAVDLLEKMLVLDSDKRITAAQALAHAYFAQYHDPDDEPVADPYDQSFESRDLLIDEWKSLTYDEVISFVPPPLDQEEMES

Homo sapiens [15] = species on record: Homo sapiens; test: Inhibition of human AKT assessed as residual activity at 5 uM relative to control; outline: as §1
HCT-116 [16] = test: Antiproliferative activity against human HCT-116 cells incubated for 72 hrs by SRB assay; format: functional, cell-based; conditions: HCT-116, 72 h; outline: as §2
[17] = molecular target: T1, LKB1-STRAD-MO25 complex (Homo sapiens); test: Inhibition of human LKB1/MO25/STRADalpha assessed as residual activity at 50 uM relative to control; format: protein-complex assay; outline: as §1
[18] = molecular target: Mitogen-activated protein kinase 14 (Homo sapiens) (UniProt Q16539); test: Inhibition of human P38-alpha assessed as residual activity at 5 uM relative to control; outline: as §1
MCF7 [19] = test: Cytotoxicity against human MCF7 cells at 50 uM incubated for 12 hrs by PI staining based flow cytometry relative to control; format: functional
HCT-116 [20] = test: Induction of morphological changes in human HCT-116 cells assessed as flattening of cellular structure incubated for 24 hrs by SEM analysis; format: functional, cell-based
HCT-116 [21] = test: Induction of morphological changes in human HCT-116 cells assessed as formation of vesicular bodies incubated for 24 hrs by SEM analysis; format: functional, cell-based
HCT-116 [22] = test: Induction of cell cycle arrest in human HCT-116 cells assessed as accumulation of cells at S phase at 50 uM incubated for 12 hrs by PI staining based flow cytometry (reference value: 18.7 +/- 0.5 %); format: functional
MCF7 [23] = test: Induction of morphological changes in human MCF7 cells assessed as formation of round vesicular bodies incubated for 24 hrs by SEM analysis; format: functional, cell-based
HCT-116 [24] = test: Induction of morphological changes in human HCT-116 cells assessed as formation of membrane blebbing incubated for 24 hrs by SEM analysis; format: functional, cell-based
HCT-116 [25] = test: Induction of cell cycle arrest in human HCT-116 cells assessed as accumulation of cells at G2/M phase at 50 uM incubated for 12 hrs by PI staining based flow cytometry (reference value: 8.3 +/- 0.74 %); format: functional
HCT-116 [26] = test: Induction of morphological changes in human HCT-116 cells assessed as multiple cellular remnants formation incubated for 24 hrs by SEM analysis; format: functional, cell-based
MCF7 [27] = test: Induction of morphological changes in human MCF7 cells assessed as formation of large pores in cell membrane incubated for 12 hrs by SEM analysis
HCT-116 [28] = test: Induction of apoptosis in human HCT-116 cells assessed as late apoptotic cells at 50 uM incubated for 12 hrs by Annexin V-FITC/PI staining based flow cytometry (reference value: 2.8 +/- 0.38 %); format: functional
MCF7 [29] = test: Induction of apoptosis in human MCF7 cells assessed as early apoptotic cells at 50 uM incubated for 12 hrs by Annexin V-FITC/PI staining based flow cytometry (reference value: 0.33 +/- 0.12 %); format: functional
HCT-116 [30] = test: Induction of apoptosis in human HCT-116 cells assessed as necrotic cells at 50 uM incubated for 12 hrs by Annexin V-FITC/PI staining based flow cytometry (reference value: 3.5 +/- 0.66 %); format: functional
MCF7 [31] = test: Induction of apoptosis in human MCF7 cells assessed as late apoptotic cells at 50 uM incubated for 12 hrs by Annexin V-FITC/PI staining based flow cytometry (reference value: 0.26 +/- 0.09 %); format: functional
MCF7 [32] = test: Induction of morphological changes in human MCF7 cells assessed as formation of membrane blebbing incubated for 24 hrs by SEM analysis; format: functional, cell-based
MCF7 [33] = test: Induction of apoptosis in human MCF7 cells assessed as necrotic cells at 50 uM incubated for 12 hrs by Annexin V-FITC/PI staining based flow cytometry (reference value: 0.56 +/- 0.04 %); format: functional
HCT-116 [34] = test: Induction of morphological changes in human HCT-116 cells assessed as pore formation in cell membrane incubated for 24 hrs by SEM analysis; format: functional, cell-based

Chain of Mitogen-activated protein kinase 1 (Homo sapiens) (P28482 whole entry): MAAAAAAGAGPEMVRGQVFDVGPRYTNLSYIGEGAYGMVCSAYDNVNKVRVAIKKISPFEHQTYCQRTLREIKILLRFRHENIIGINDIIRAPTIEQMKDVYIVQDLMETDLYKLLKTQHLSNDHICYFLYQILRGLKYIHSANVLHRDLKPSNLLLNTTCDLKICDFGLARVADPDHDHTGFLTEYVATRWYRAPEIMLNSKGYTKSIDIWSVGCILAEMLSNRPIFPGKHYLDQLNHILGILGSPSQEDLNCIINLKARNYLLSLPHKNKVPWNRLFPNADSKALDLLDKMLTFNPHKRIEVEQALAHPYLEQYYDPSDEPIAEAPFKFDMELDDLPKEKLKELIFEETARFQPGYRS

Row | Structure (SMILES) | Activity [1] | Activity [2] | Activity [3] | Activity [4] | Activity [5] | Activity (Homo sapiens [6]) | Activity [7] | Activity [8] | IC50 (MCF7 [9]) | Activity [10] | Activity [11] | Activity [12] | Activity [13] | Activity [14] | Activity (Homo sapiens [15]) | IC50 (HCT-116 [16]) | Activity [17] | Activity [18] | further results
1 | Cc1ccc(S(=O)(=O)N2CC(CCn3cnc4c(Br)ncnc43)Oc3cc(Cl)ccc32)cc1 (stereo not given) | 90% | 73% | 89% | 68% | 90% | 99% | 65% | 108% | 6.77 µM | 47% | 84% | 64% | 94% | 112% | 94% | 12.8 µM | 129% | 91% | 
2 | Cc1ccc(S(=O)(=O)N2CC(CCn3cnc4c(C(F)(F)F)ncnc43)Oc3ccc(Br)cc32)cc1 (stereo not given) |  |  |  |  |  |  |  |  | 20.6 µM |  |  |  |  |  |  | 23.6 µM |  |  | 
3 | Cc1ccc(S(=O)(=O)N2CC(CCn3cnc4c(C(F)(F)F)ncnc43)Oc3cc(Cl)ccc32)cc1 (stereo not given) |  |  |  |  |  |  |  |  | 23 µM |  |  |  |  |  |  | 13.6 µM |  |  | 
4 | Cc1ccc(S(=O)(=O)N2CC(CCn3cnc4c(Cl)ncnc43)Oc3cc(Cl)ccc32)cc1 (stereo not given) |  |  |  |  |  |  |  |  | 11.2 µM |  |  |  |  |  |  | 14.8 µM |  |  | 
5 | Cc1ccc(S(=O)(=O)N2CC(CCn3cnc4c(Br)ncnc43)Oc3ccc(Br)cc32)cc1 (stereo not given) |  |  |  |  |  |  |  |  | 7.31 µM |  |  |  |  |  |  | 16.4 µM |  |  | 

More lines, main results first:

Row | Activity [1] | Activity [2] | Activity [3] | Activity [4] | Activity [5] | Activity (Homo sapiens [6]) | Activity [7] | Activity [8] | IC50 (MCF7 [9]) | Activity [10] | Activity [11] | Activity [12] | Activity [13] | Activity [14] | Activity (Homo sapiens [15]) | IC50 (HCT-116 [16]) | Activity [17] | Activity [18] | Structure (SMILES) | further results
6 | 86% | 70% | 88% | 66% | 86% | 87% | 63% | 94% | 5.52 µM | 44% | 78% | 59% | 98% | 59% | 95% | 7.85 µM | 95% | 97% | Cc1ccc(S(=O)(=O)N2CC(CCn3cnc4c(Cl)nc(Cl)nc43)Oc3ccc(Br)cc32)cc1 (stereo not given) | 
7 | 88% | 75% | 96% | 73% | 93% | 104% | 50% | 96% | 2.27 µM | 56% | 90% | 62% | 88% | 82% | 88% | 4.44 µM | 89% | 112% | Cc1ccc(S(=O)(=O)N2CC(CCn3cnc4c(Cl)nc(Cl)nc43)Oc3ccc(C)cc32)cc1 (stereo not given) | Activity (MCF7 [19]): 100%; Activity (HCT-116 [20]): Active; Activity (HCT-116 [21]): Active; Activity (HCT-116 [22]): 51.25%; Activity (MCF7 [23]): Active; Activity (HCT-116 [24]): Active; Activity (HCT-116 [25]): 5.3%; Activity (HCT-116 [26]): Active; Activity (MCF7 [27]): Active; Activity (HCT-116 [28]): 26.5%; Activity (MCF7 [29]): 9.3%; Activity (HCT-116 [30]): 36.3%; Activity (MCF7 [31]): 77.8%; Activity (MCF7 [32]): Active; Activity (MCF7 [33]): 2.1%
8 |  |  |  |  |  |  |  |  | 14.5 µM |  |  |  |  |  |  | 15.7 µM |  |  | Cc1ccc(S(=O)(=O)N2CC(CCn3cnc4c(Cl)ncnc43)Oc3ccc(Br)cc32)cc1 (stereo not given) | 
9 | 81% | 86% | 84% | 74% | 90% | 106% | 55% | 97% | 4.01 µM | 52% | 99% | 67% | 95% | 70% | 89% | 9.4 µM | 131% | 93% | Cc1ccc(S(=O)(=O)N2CC(CCn3cnc4c(Br)ncnc43)Oc3ccc(C)cc32)cc1 (stereo not given) | 
10 |  |  |  |  |  |  |  |  | 31.1 µM |  |  |  |  |  |  | 4.63 µM |  |  | Cc1ccc(S(=O)(=O)N2CC(CCn3cnc4c(C(F)(F)F)ncnc43)Oc3ccc(C)cc32)cc1 (stereo not given) | 
11 | 93% | 89% | 78% | 94% | 87% | 139% | 67% | 74% | 3.26 µM | 67% | 76% | 57% | 84% | 77% | 103% | 7.63 µM | 100% | 72% | Cc1ccc(S(=O)(=O)N2CC(CCn3cnc4c(Cl)nc(Cl)nc43)Oc3cc(Cl)ccc32)cc1 (stereo not given) | Activity (MCF7 [19]): 100%; Activity (HCT-116 [20]): Active; Activity (HCT-116 [21]): Active; Activity (HCT-116 [22]): 49.2%; Activity (HCT-116 [34]): Active; Activity (MCF7 [23]): Active; Activity (HCT-116 [24]): Active; Activity (HCT-116 [25]): 6.67%; Activity (HCT-116 [26]): Active; Activity (MCF7 [27]): Active; Activity (HCT-116 [28]): 49.5%; Activity (MCF7 [29]): 7.9%; Activity (HCT-116 [30]): 28.4%; Activity (MCF7 [31]): 87.3%; Activity (MCF7 [32]): Active; Activity (MCF7 [33]): 0.83%
12 |  |  |  |  |  |  |  |  | 12.9 µM |  |  |  |  |  |  | 23.8 µM |  |  | Cc1ccc(S(=O)(=O)N2CC(CCn3cnc4c(Cl)ncnc43)Oc3ccc(C)cc32)cc1 (stereo not given) | 

Reference: ChEMBL document CHEMBL6071131, “New substituted benzoxazine derivatives as potent inducers of membrane permeability and cell death” (Bioorg Med Chem, 2024)
